Source: PubChem BioAssay
Efflux pump inh: blocks antifungal efflux pumps in multiplex yeast assay; S. cerevisiae Candida pump triplex, Nile Red efflux; inhibition, % at 10 µM; 0.44% of 330,000 active;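 active means plate passing quality check with inhibition over a set limit, or well fluorescence over plate mean plus 4 SD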;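 further: Nile Red retained in pooled yeast measured as flow cytometry median fluorescence; higher means more Nile Red kept so more efflux inhibition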
Rtt109 HAT inh: C. albicans Rtt109 histone acetyltransferase inhibition. purified Rtt109/Vps75, ThioGlo CoA-SH fluorescence, 4 h. Q5AAJ8. inhibition, % at 34.9 µM. AID 540336. 0.16% of 330,000 active;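 active means inhibition of at least 50% in every replicate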
ASAP1 GAP inh: blocks human ASAP1-stimulated Arf1 GTP hydrolysis | Q9ULH1 | AID 624377 | 0.19% of 360,000 active | GDP FP detection | inhibition, % at 16.5 µM; in the data active means inhibition above about 25%
Target sequence (Q9ULH1 325-724 limits assumed): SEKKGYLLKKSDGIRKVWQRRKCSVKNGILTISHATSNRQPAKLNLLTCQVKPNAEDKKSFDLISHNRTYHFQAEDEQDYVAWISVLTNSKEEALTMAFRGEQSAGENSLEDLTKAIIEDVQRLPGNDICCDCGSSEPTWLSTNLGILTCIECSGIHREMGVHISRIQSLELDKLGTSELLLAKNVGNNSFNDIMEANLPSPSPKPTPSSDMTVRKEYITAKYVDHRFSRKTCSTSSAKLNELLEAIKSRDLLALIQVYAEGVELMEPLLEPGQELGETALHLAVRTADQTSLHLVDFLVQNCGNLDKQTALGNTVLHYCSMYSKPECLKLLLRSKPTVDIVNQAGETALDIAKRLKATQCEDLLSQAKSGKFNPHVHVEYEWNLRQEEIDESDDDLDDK
ARFGAP1 inh: rat ARFGAP1 inhibition. Q62848. Arfgap1-stimulated ARF1 GTP hydrolysis, GDP FP detection. inhibition, % at 16.5 µM. 0.26% of 360,000 active. AID 651572;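 active means inhibition above a per-plate limit, mean inhibition of low control wells plus 3 SD, cut at about 25% in these data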
Target sequence (Q62848 1-136 limits assumed): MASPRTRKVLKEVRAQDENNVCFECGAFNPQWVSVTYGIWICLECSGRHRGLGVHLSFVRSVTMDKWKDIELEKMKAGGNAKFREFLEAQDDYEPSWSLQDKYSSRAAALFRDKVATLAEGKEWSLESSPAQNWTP
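Replicates: Single well per compound | Assay system: Truncated rat Arfgap1 GAP domain | Control set: No-Arfgap1 wells (100%) versus DMSO full-reaction wells (0%) | Times: Enzyme reaction 120 min at 25 °C after 20 min preincubation | Reagent: Human ARF1(Δ1-17)-GTP substrate | Measured by: Tracer-displacement fluorescence polarization with EDTA stop, 620/688 nm | Measure: Percent inhibition of Arfgap1-stimulated GTP hydrolysis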
FGF22 binding-1: shifts melting point of recombinant human FGF22; Q9HCT0; recombinant FGF22 thermal shift, SYPRO orange fluorescence; percent of sucrose octasulfate shift, DMSO zero; activity (Tm shift, normalised), % at 9.99 µM; 1.5% of 340,000 active; AID 651658;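 active means mean Tm shift, scaled 0 neutral to 100 positive control, at about 1.3% or above, every replicate too, limit read from the data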
Target sequence (Q9HCT0 whole entry, looked up): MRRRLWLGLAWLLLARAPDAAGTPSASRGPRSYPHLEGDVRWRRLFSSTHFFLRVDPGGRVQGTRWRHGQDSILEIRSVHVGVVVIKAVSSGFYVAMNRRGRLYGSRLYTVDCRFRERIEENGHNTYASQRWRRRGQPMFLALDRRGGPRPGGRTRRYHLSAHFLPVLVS
FGF22 binding-2: FGF22 (human) binding in thermal shift | 2% of 1,000 active | thermal shift activity, °C (ΔTm) at 38 µM | shares compounds with FGF22 binding-1 | recombinant FGF22 thermal shift, SYPRO orange fluorescence;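 active means fitted rise in melting shift crosses a set limit at or below the top valid dose tested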
SYPRO no-protein: compound-only SYPRO artifact for FGF22 binders. shares compounds with FGF22 binding-1. compound-only SYPRO orange thermal shift counter-screen, no protein. AC50, µM (titrated, usually from 38 µM). 2% of 1,000 active;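 active means rising signal whose fitted curve reaches the 0.54 level within the top valid dose, showing a melting point, actives reach about 13 µM in these data; inactive means the rest, including activity in the opposite direction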; further: value is where the raw curve crosses a fixed level and not half-maximal
Numbers stand for hits; - = inactive; . = not tested or not shown. Most compounds without a hit are left out; they make up all but 1.9% or so of the library.

SMILES | Efflux pump inh | Rtt109 HAT inh | ASAP1 GAP inh | ARFGAP1 inh | FGF22 binding-1 | FGF22 binding-2 | SYPRO no-protein
O=C(CN1C(=O)NC(Cc2c[nH]c3ccccc23)C1=O)Nc1ccc(Br)cc1F (stereo unspecified) | - | - | - | - | 2.3 | - | -
O=C(C1CCCC1)N1CC2(C1)[C@H](c1ccccc1)[C@@H](CO)N2CC1CC1 | . | . | . | . | 1.6 | - | -
O=c1c2ccccc2oc2ccc(NCCCn3ccnc3)cc12 | - | - | - | - | - | . | .
CCCn1c(N)c(C(=O)CSc2nnc(C3CC3)n2-c2ccccc2)c(=O)[nH]c1=O | - | - | - | - | - | . | .
CCCCCOc1ccc(Cl)cc1CN1CCOCC1 | - | - | - | - | . | . | .
C[C@@H]1CN([C@@H](C)CO)S(=O)(=O)c2ccc(-c3cccc(C#N)c3)cc2O[C@@H]1CN(C)C(=O)Nc1cc(F)ccc1F | . | . | . | . | 1.3 | . | -
Cc1ccc(NC(=O)CN2C(=O)NC(Cc3c[nH]c4ccccc34)C2=O)cc1 (stereo unspecified) | - | - | - | - | 1.7 | - | -
COc1ccccc1NS(=O)(=O)c1cccc(NC(=O)Nc2ccccc2)c1 | - | - | - | - | - | . | .
COc1ccc(CNC(=O)C(C)Sc2ccc(S(=O)(=O)N3CCOCC3)cn2)cc1 (stereo unspecified) | . | - | - | - | - | . | .
Cc1ccc(/C=C/c2nc3ccccc3c(=O)n2CCc2ccccc2)cc1 | - | - | - | - | . | . | .
O=CN1CCC(=O)N(Cc2ccccc2)c2ccccc21 | - | - | - | - | . | . | .
CC1CN(C)C(C)C/C1=N\Oc1ccc([N+](=O)[O-])cc1 (stereo unspecified) | - | - | - | - | - | . | .
Cc1ccc(CC(CC(=O)O)C(=O)NCc2ccccc2)cc1 (stereo unspecified) | - | - | - | - | . | . | .
CCC(C)[C@H](NC(=O)N1CCn2c1nc1ccccc12)C(=O)NCCc1ccccc1 (stereo partly specified) | - | - | - | - | 14.2 | - | -
C/C=C/c1cnc2c(c1)C(=O)N([C@@H](C)CO)C[C@H](C)[C@@H](CN(C)C(=O)c1ccc3c(c1)OCO3)O2 | . | . | . | . | 2.6 | - | -
O=C(NCCN1CCOCC1)c1cc(-c2ccc(F)cc2)nc2ccccc12 | - | - | - | - | - | . | .
CN(C)S(=O)(=O)n1cnc([C@@H]2[C@@H]3C(=O)OC[C@@H]3C[C@]23N=CN(Cc2ccccc2)C3=O)c1 | - | - | - | - | 28.9 | - | -
C[C@@H]1CN([C@@H](C)CO)C(=O)Cc2cc(NC(=O)C3CC3)ccc2O[C@H]1CN(C)Cc1ccc(Cl)c(Cl)c1 | . | . | . | . | 3.1 | - | -
CC(C)C#Cc1cnc2c(c1)C(=O)N([C@@H](C)CO)C[C@@H](C)[C@H](CN(C)C(=O)c1cnccn1)O2 | . | . | . | . | 1.3 | - | -
CCOC(=O)c1cnc(-n2cc(C)cn2)nc1NCc1ccc2c(c1)OCO2 | - | - | - | - | . | . | .
COc1ccc(CN(C)C[C@@H]2Oc3ccc(NC(=O)NC4CCCCC4)cc3C(=O)N([C@@H](C)CO)C[C@@H]2C)cc1 | . | . | . | . | - | . | .
CCC(=O)N1CC2(C1)[C@H](c1ccccc1)[C@H](CO)N2S(=O)(=O)Cc1ccccc1 | . | . | . | . | 16 | - | -
CC(=O)N(C)C[C@H]1Oc2ncc(C#C[C@H](C)O)cc2C(=O)N([C@@H](C)CO)C[C@@H]1C | . | . | . | . | 3.6 | - | -
Cc1cccc(C)c1OCc1cc(C(=O)N2CCCCCCC2)no1 | - | - | - | - | - | . | .
Cc1ccc2c(c1)[C@H]1[C@H](CO2)[C@H](c2ccccc2)[C@]2(C)C(=O)Nc3ccc(F)cc3C(=O)N12 | . | - | - | - | - | . | .
SMILES | Efflux pump inh | Rtt109 HAT inh | ASAP1 GAP inh | ARFGAP1 inh | FGF22 binding-1 | FGF22 binding-2 | SYPRO no-protein
O=C(Nc1ccc(F)cc1)N[C@H]1CC[C@@H](CCn2cc(-c3ccccc3F)nn2)O[C@@H]1CO | . | . | . | . | 1.7 | - | -
COc1ccc(-c2cc(-c3ccccc3O)[nH]n2)cc1OC | - | - | - | - | . | . | .
Cc1ccc(S(=O)(=O)Nc2ccc3c(c2)C(=O)N([C@@H](C)CO)C[C@@H](C)[C@@H](CN(C)C)O3)cc1 | . | . | . | . | 1.9 | - | -
CNC[C@H]1Oc2ccc(NC(=O)Cc3cn(C)c4ccccc34)cc2C(=O)N([C@H](C)CO)C[C@H]1C | . | . | . | . | 3.7 | . | -
Cc1cc(C(=O)Nc2cccc3c2O[C@@H](CN(C)C(=O)Nc2cccc4ccccc24)[C@H](C)CN([C@@H](C)CO)C3=O)n(C)n1 | . | . | . | . | - | . | .
C[C@@H]1CN([C@@H](C)CO)S(=O)(=O)c2ccc(-c3ccc(F)cc3)cc2O[C@@H]1CN(C)C(=O)Nc1ccccc1F | . | . | . | . | 1.7 | - | -
O=C(COC(=O)c1cccs1)NCC1CCCO1 (stereo unspecified) | - | - | - | - | . | . | .
CN(C)S(=O)(=O)n1cnc([C@H]2c3c(ncn3Cc3ccccc3)C[C@H]3COC(=O)[C@@H]32)c1 | - | - | - | - | - | . | .
Cc1cc(NC(=O)C(C)SCC(=O)OCC(=O)Nc2c(C)cccc2C(C)C)no1 (stereo unspecified) | - | - | - | - | - | . | .
O=C(Nc1ccc(F)cc1)N[C@@H]1CC[C@H](CCn2cc(-c3ccccc3F)nn2)O[C@H]1CO | . | . | . | . | 2.9 | - | -
O=C(NCCSc1ccc(Br)cc1)c1ccccc1 | - | - | - | - | . | . | .
COc1cccc(/C=c2\s/c(=C/C(=O)c3ccc(C)cc3)[nH]c2=O)c1OC | - | - | - | - | . | . | .
O=C(Cc1cccnc1)N[C@@H]1CC[C@@H](CCn2cc(-c3ccccc3F)nn2)O[C@@H]1CO | . | . | . | . | 1.3 | - | -
O=C(CC1CC1)N1CC2(C1)[C@@H](c1ccccc1)[C@@H](CO)N2S(=O)(=O)Cc1ccccc1 | . | . | . | . | 1.3 | - | -
CCCCOc1ccc(C(=O)N/C(=C\c2cccc([N+](=O)[O-])c2)C(=O)OC(C)C)cc1 | - | - | - | - | . | . | .
Cc1ccccc1-c1ccc2c(c1)O[C@H](CN(C)CC1CC1)[C@H](C)CN([C@H](C)CO)S2(=O)=O | . | . | . | . | 1.5 | - | -
CC(=O)Nc1ccc(S(=O)(=O)NCCc2c[nH]c3ccc(C)cc23)cc1 | - | - | - | - | 1.4 | - | -
CCSc1cc(N2CCCC2)nc(-c2ccccc2)n1 | - | - | - | - | . | . | .
O=C(C[C@@H]1C=C[C@H](NC(=O)Nc2cc(F)ccc2F)[C@H](CO)O1)Nc1ccc(-c2ccccc2)cc1 | . | . | . | . | 1.8 | - | -
COc1ccccc1NS(=O)(=O)c1cccc(NC(=O)c2cc3ccccc3oc2=O)c1 | - | - | - | - | 1.8 | - | -
